Source: PMC6828556 (Biochemical pharmacology, 2017)

Tests used:
11β-HSD2 [1] = molecular target: T1, 11β-HSD2 (Homo sapiens, UniProt P80365); assay: 11β-HSD2 activity in lysates of HEK-293 cells stably expressing human 11β-HSD2; format: biochemical; conditions: for inhibition at 20 µM: read-out: inhibition of 11β-HSD2 enzyme activity; for IC25 for 11β-HSD2: as determined in HEK-293 cell lysates; for residual 11β-HSD2 activity: 20 μM test substance
T1 sequence (P80365 1-405): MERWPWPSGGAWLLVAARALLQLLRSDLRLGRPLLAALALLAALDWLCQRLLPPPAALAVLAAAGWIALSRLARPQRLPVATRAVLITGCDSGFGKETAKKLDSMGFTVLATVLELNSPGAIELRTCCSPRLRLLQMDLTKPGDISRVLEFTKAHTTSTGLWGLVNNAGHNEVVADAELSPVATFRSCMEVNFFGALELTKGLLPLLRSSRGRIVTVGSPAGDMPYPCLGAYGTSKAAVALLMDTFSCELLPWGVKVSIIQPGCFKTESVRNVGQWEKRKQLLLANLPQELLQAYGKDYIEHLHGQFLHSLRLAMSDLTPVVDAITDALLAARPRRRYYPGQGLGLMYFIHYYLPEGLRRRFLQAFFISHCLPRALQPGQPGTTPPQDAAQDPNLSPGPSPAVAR
How it was run: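 Reactions were stopped with excess unlabeled cortisone/cortisol, giving about 20–25% conversion. Products were separated by TLC (chloroform:methanol 9:1) and counted by scintillation. Activity was normalized to vehicle; mean ± SD, ≥3 independent experiments.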

human 11β-HSD1 = human 11β-HSD1 (Homo sapiens, UniProt P28845); format: biochemical; conditions: for inhibition at 20 µM: read-out: inhibition of 11β-HSD1 enzyme activity; for activity against 11β-HSD1 (in words): HEK-293 lysates, recombinant human enzyme
How it was run: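 Lysates of HEK-293 cells stably co-expressing human 11β-HSD1 and H6PDH (HHH7 clone) were incubated 10 min at 37°C with 200 nM radiolabeled cortisone, 500 μM NADPH and test compound or DMSO vehicle (max 0.1%). Reactions were stopped with excess unlabeled cortisone/cortisol, giving about 20–25% conversion. Steroids were separated by TLC (chloroform:methanol 9:1) and counted by scintillation. Activity was normalized to vehicle; mean ± SD, ≥3 independent experiments. IC50 was skipped when residual activity at 20 μM exceeded 40%.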

human 17β-HSD1 = molecular target: T2, human 17β-HSD1 (Homo sapiens, UniProt P14061); assay: 17β-HSD1 activity in lysates of transiently transfected HEK-293 cells; format: biochemical; conditions: HEK-293 lysates, 200 nM estrone; data not shown
T2 sequence (P14061 1-328): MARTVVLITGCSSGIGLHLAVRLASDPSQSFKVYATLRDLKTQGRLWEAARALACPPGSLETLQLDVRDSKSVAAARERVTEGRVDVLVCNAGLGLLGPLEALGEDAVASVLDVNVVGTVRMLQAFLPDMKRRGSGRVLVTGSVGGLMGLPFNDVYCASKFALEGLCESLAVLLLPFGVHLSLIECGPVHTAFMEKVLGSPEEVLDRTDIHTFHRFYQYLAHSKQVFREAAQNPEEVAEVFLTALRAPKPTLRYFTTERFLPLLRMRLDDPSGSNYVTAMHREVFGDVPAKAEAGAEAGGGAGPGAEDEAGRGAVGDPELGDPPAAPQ
How it was run: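 Lysates of HEK-293 cells transiently expressing human 17β-HSD1 were incubated for 10 min at 37°C with 200 nM estrone (containing 50 nCi [2,4,6,7-3H]-estrone), 500 μM NADPH and test compound or DMSO vehicle. Steroids were separated by TLC, and substrate conversion was measured by scintillation counting. Activity was normalized to the vehicle control. Data are mean ± SD from at least three independent experiments.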

human 17β-HSD2 = molecular target: T3, human 17β-HSD2 (Homo sapiens, UniProt P37059); assay: 17β-HSD2 activity in lysates of transiently transfected HEK-293 cells; format: biochemical; conditions: HEK-293 lysates, 200 nM estradiol; data not shown
T3 sequence (P37059 1-387): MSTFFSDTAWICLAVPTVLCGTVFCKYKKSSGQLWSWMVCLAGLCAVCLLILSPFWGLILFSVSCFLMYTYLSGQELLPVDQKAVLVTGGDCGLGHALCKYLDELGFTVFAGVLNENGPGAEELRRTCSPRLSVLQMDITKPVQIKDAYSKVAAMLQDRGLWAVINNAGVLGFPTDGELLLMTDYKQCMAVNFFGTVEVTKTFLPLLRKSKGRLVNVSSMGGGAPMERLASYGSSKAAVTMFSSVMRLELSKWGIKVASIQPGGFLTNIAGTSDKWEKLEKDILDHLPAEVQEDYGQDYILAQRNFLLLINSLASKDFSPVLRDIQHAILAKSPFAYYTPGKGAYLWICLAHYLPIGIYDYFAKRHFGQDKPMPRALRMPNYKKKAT
How it was run: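 Lysates of HEK-293 cells transiently expressing human 17β-HSD2 were incubated for 10 min at 37°C with 200 nM estradiol (containing 50 nCi [2,4,6,7-3H]-estradiol), 500 μM NAD+ and test compound or DMSO vehicle. Steroids were separated by TLC, with conversion quantified by scintillation counting. Results were normalized to the vehicle control. Data are mean ± SD from at least three independent experiments.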

11β-HSD2 [2] = molecular target: T1, 11β-HSD2; assay: 11β-HSD2 activity in intact SW-620 cells; format: cell-based
How it was run: (§1)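 Cells were grown in DMEM with 10% FBS (SW-620 passages 11–15, MCF-7 passages 19–27) and seeded at 100 000 (SW-620) or 50 000 (MCF-7) per well. After 24 h, medium was replaced by steroid- and serum-free DMEM with vehicle or inhibitor plus radiolabeled cortisol (10 nCi; 50 nM final). Incubation was at 37°C for 4 h (SW-620) or 5 h (MCF-7). Conversion was read by TLC and scintillation counting.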

11β-HSD2 [3] = molecular target: T1, 11β-HSD2; assay: 11β-HSD2 activity in intact MCF-7 cells; format: cell-based
How it was run: as §1

11β-HSD2 [4] = molecular target: T1, 11β-HSD2; format: biochemical; conditions: preincubation 0, 5, 20 min at 4°C or 10 min followed by dilution
How it was run: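 Lysates of HEK-293 cells expressing human 11β-HSD2 were preincubated with test compound for 0, 5 or 20 min at 4°C before activity measurement. Alternatively, lysates were preincubated 10 min with compound, then diluted 1:2 or 1:4 before measuring 11β-HSD2 activity (radiolabeled cortisol, NAD+, TLC/scintillation). Data were normalized to DMSO control; mean ± SD, ≥3 independent experiments.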

[5] = predominately to albumin; cited from earlier work
[6] = cited from earlier work
[7] = first trimester exposure, 229 women, 50-800 mg daily, prospective cohort; cited from earlier work
11β-HSD1 = conditions: cited from earlier work
11β-HSD2 [8] = conditions: cited from earlier work

human 11β-HSD1, sequence (P28845 whole entry): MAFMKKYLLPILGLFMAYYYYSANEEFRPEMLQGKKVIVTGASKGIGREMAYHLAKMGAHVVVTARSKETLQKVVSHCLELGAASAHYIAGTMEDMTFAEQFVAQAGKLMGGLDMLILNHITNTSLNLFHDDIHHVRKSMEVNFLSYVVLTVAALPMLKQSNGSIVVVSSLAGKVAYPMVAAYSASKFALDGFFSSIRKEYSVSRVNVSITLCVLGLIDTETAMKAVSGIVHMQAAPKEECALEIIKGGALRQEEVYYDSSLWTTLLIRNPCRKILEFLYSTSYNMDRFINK

SMILES: N=C(N)c1ccc(OCCCCCOc2ccc(C(=N)N)cc2)cc1 [pentamidine]
- inhibition at 20 µM (11β-HSD2 [1]): < 40%
- inhibition at 20 µM (human 11β-HSD1): < 40%

SMILES: CC(O)C(C)n1ncn(-c2ccc(N3CCN(c4ccc(OCC5COC(Cn6cncn6)(c6ccc(Cl)cc6Cl)O5)cc4)CC3)cc2)c1=O (centres unmarked) [OHI, hydroxyitraconazole]
- IC50 (11β-HSD2 [1]): 223 ± 31 nM
- inhibition of human 11β-HSD2 (in words) (11β-HSD2 [1]; 5 μM, HEK-293 lysates, 200 nM cortisol): complete inhibition
- inhibition of 17β-HSD1 activity (human 17β-HSD1): None of the compounds inhibited 17β-HSD1 or 17β-HSD2 activity
- inhibition of 17β-HSD2 activity (human 17β-HSD2): None of the compounds inhibited 17β-HSD1 or 17β-HSD2 activity
- IC50 (11β-HSD2 [2]): 820 ± 180 nM
- IC50 (11β-HSD2 [3]): 680 ± 200 nM
- irreversible 11β-HSD2 inhibition (11β-HSD2 [4]): excluded
- plasma protein binding [5]: 99.6%

SMILES: Cc1onc(-c2c(F)cccc2Cl)c1C(=O)N[C@@H]1C(=O)N2[C@@H]1SC(C)(C)[C@@H]2C(=O)O [flucloxacillin]
- inhibition at 20 µM (11β-HSD2 [1]): < 40%
- inhibition at 20 µM (human 11β-HSD1): < 40%

SMILES: CCC(C)n1ncn(-c2ccc(N3CCN(c4ccc(OCC5COC(Cn6cncn6)(c6ccc(Cl)cc6Cl)O5)cc4)CC3)cc2)c1=O (centres unmarked) [itraconazole]
- IC50 (11β-HSD2 [1]): 139 ± 14 nM
- IC25 for 11β-HSD2 (11β-HSD2 [1]): 78 nM
- activity against 11β-HSD1 (in words) (human 11β-HSD1): inactivity towards 11β-HSD1
- inhibition of 17β-HSD1 activity (human 17β-HSD1): None of the compounds inhibited 17β-HSD1 or 17β-HSD2 activity
- inhibition of 17β-HSD2 activity (human 17β-HSD2): None of the compounds inhibited 17β-HSD1 or 17β-HSD2 activity
- IC50 (11β-HSD2 [2]): 1070 ± 290 nM
- IC50 (11β-HSD2 [3]): 1190 ± 240 nM
- irreversible 11β-HSD2 inhibition (11β-HSD2 [4]): excluded
- concentration in fat tissue relative to plasma ([6]; fat tissue): approximately 17 fold
- duration of treatment needed to reach plasma steady-state levels ([6]; human plasma): 15 days
- concentration in lung, liver, muscle and kidney relative to plasma ([6]; lung, liver, muscle and kidney): 2-3 fold
- rate of malformations compared to the control [7]: no difference

SMILES: CCC[C@@H]1C[C@@H](C(=O)N[C@@H]([C@H]2O[C@H](SC)[C@H](O)[C@@H](O)[C@H]2O)[C@@H](C)O)N(C)C1 [lincomycin]
- inhibition at 20 µM (11β-HSD2 [1]): < 40%
- inhibition at 20 µM (human 11β-HSD1): < 40%

SMILES: CCN(CC)CCCC(C)Nc1ccnc2cc(Cl)ccc12 (centres unmarked) [chloroquine]
- inhibition at 20 µM (11β-HSD2 [1]): < 40%
- inhibition at 20 µM (human 11β-HSD1): < 40%

SMILES: Clc1ccc(C(Cn2ccnc2)OCc2ccsc2Cl)c(Cl)c1 (centres unmarked) [tioconazole]
- residual 11β-HSD2 activity (11β-HSD2 [1]; HEK-293 lysates): 50%
- inhibition at 20 µM (human 11β-HSD1): ≥ 50%

SMILES: CC(C)(C)C(=O)C(Oc1ccc(Cl)cc1)n1cncn1 (centres unmarked) [triadimefon]
- IC50 (11β-HSD1; read-out: IC50 as competitive inhibitor of 11β-HSD1): 15000 nM
- Km (11β-HSD1; read-out: Km as substrate of 11β-HSD1): 3.5 µM

SMILES: CC(=O)O[C@H]1C[C@@]2(C)[C@@H](C[C@@H](O)[C@H]3[C@@]4(C)CC[C@@H](O)[C@@H](C)[C@@H]4CC[C@@]32C)/C1=C(\CCC=C(C)C)C(=O)O [fusidic acid]
- inhibition at 20 µM (11β-HSD2 [1]): < 40%
- inhibition at 20 µM (human 11β-HSD1): < 40%

SMILES: CC(=O)N1CCN(c2ccc(OCC3COC(Cn4ccnc4)(c4ccc(Cl)cc4Cl)O3)cc2)CC1 (centres unmarked) [Ketoconazole]
- inhibitory effect toward 11β-HSD1 (in words) (11β-HSD1): weak inhibitory effects
- inhibitory effect toward 11β-HSD2 (in words) (11β-HSD2 [8]): weak inhibitory effects

SMILES: CCOc1ccc2ccccc2c1C(=O)N[C@@H]1C(=O)N2[C@@H]1SC(C)(C)[C@@H]2C(=O)O [nafcillin]
- inhibition at 20 µM (11β-HSD2 [1]): < 40%
- inhibition at 20 µM (human 11β-HSD1): < 40%

SMILES: CCCN(CCC)S(=O)(=O)c1ccc(C(=O)O)cc1 [probenecid]
- inhibition at 20 µM (11β-HSD2 [1]): < 40%
- inhibition at 20 µM (human 11β-HSD1): < 40%

SMILES: Cc1onc(-c2ccccc2Cl)c1C(=O)N[C@@H]1C(=O)N2[C@@H]1SC(C)(C)[C@@H]2C(=O)O [cloxacillin]
- inhibition at 20 µM (11β-HSD2 [1]): < 40%
- inhibition at 20 µM (human 11β-HSD1): < 40%

SMILES: CCCSc1ccc2nc(NC(=O)OC)[nH]c2c1 [Albendazole]
- activity against 11β-HSD2 (in words) (11β-HSD2 [1]; HEK-293 lysates, recombinant human enzyme): inactive
- activity against 11β-HSD1 (in words) (human 11β-HSD1): inactive

SMILES: CC[C@@H]([C@H](C)O)n1ncn(-c2ccc(N3CCN(c4ccc(OC[C@@H]5CO[C@@](Cn6cncn6)(c6ccc(F)cc6F)C5)cc4)CC3)cc2)c1=O [posaconazole]
- IC50 (11β-HSD2 [1]): 460 ± 98 nM
- IC25 for 11β-HSD2 (11β-HSD2 [1]): 237 nM
- activity against 11β-HSD1 (in words) (human 11β-HSD1): inactivity towards 11β-HSD1
- inhibition of 17β-HSD1 activity (human 17β-HSD1): None of the compounds inhibited 17β-HSD1 or 17β-HSD2 activity
- inhibition of 17β-HSD2 activity (human 17β-HSD2): None of the compounds inhibited 17β-HSD1 or 17β-HSD2 activity
- residual 11β-HSD2 activity (11β-HSD2 [2]; SW-620 cells, 5 μM): approximately 60%
- residual 11β-HSD2 activity (11β-HSD2 [3]; MCF-7 cells, 5 μM): ~40%
- irreversible 11β-HSD2 inhibition (11β-HSD2 [4]): excluded
- plasma protein binding [5]: ≥ 98%
- concentration in pulmonary alveolar cells compared with plasma ([6]; pulmonary alveolar cells): 31-42 fold

SMILES: CCN(CC)Cc1cc(Nc2ccnc3cc(Cl)ccc23)ccc1O [amodiaquine]
- inhibition at 20 µM (11β-HSD2 [1]): < 40%
- inhibition at 20 µM (human 11β-HSD1): < 40%

SMILES: Clc1ccc(CCC(Cn2ccnc2)Sc2c(Cl)cccc2Cl)cc1 (centres unmarked) [butoconazole]
- residual 11β-HSD2 activity (11β-HSD2 [1]; HEK-293 lysates): 44%
- inhibition at 20 µM (human 11β-HSD1): ≥ 50%

SMILES: Clc1ccc(C(Cn2ccnc2)OCc2csc3c(Cl)cccc23)c(Cl)c1 (centres unmarked) [sertaconazole]
- residual 11β-HSD2 activity (11β-HSD2 [1]; HEK-293 lysates): 61%
- inhibition at 20 µM (human 11β-HSD1): ≥ 50%

SMILES: CCC[C@@H]1C[C@@H](C(=O)N[C@@H]([C@H]2O[C@H](SC)[C@H](O)[C@@H](O)[C@H]2O)[C@H](C)Cl)N(C)C1 [clindamycin]
- inhibition at 20 µM (11β-HSD2 [1]): < 40%
- inhibition at 20 µM (human 11β-HSD1): < 40%
